# PAFAH1B3 inh – blocks human PAF acetylhydrolase 1B catalytic subunit 3 | Q15102 | 0.28% of 340,000 active | recombinant PAFAH1B3, FP-rhodamine probe, fluorescence polarization | inhibition, % at 3.39 µM;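 active = inhibition above the screen-wide average of all tested compounds plus 3 SD, cut at about 25% in these data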;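 note: 0% = enzyme with DMSO only and 100% = wells lacking PAFAH1B3 protein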
# Target sequence (Q15102 whole entry, looked up): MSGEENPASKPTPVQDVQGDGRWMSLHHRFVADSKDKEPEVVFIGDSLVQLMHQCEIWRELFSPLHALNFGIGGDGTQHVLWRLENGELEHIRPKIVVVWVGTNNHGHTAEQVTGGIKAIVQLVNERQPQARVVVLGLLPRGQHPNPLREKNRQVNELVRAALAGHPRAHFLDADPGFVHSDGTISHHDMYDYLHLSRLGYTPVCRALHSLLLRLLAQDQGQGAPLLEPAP
# PAFAH1B2 inh – PAFAH1B2 (human) inhibition. 1.2% of 340,000 active. recombinant PAFAH1B2, FP-rhodamine activity probe, fluorescence polarization. P68402. inhibition, % at 3.39 µM;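 active = inhibition above the mean of all tested compounds plus 3 SD, cut at about 24% in these data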;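 note: 0% = enzyme with DMSO and 100% = wells lacking PAFAH1B2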
# Target sequence (P68402 whole entry, looked up): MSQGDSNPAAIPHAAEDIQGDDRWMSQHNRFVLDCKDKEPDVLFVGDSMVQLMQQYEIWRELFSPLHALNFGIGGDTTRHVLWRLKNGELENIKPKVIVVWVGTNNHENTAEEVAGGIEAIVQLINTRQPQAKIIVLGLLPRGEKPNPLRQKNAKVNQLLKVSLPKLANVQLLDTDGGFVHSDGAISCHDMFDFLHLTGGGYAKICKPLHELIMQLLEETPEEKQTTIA
# pPAFAH FP inh – inhibitors of human plasma PAF acetylhydrolase (pPAFAH); 1.5% of 330,000 active; Q13093; recombinant pPAFAH, FP-rhodamine probe fluorescence polarization; inhibition, % at 3.39 µM;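 active = inhibition above the mean inhibition across the screen plus 3 SD, cut at about 25% in these data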;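 note: inhibitors block binding of the rhodamine activity-based probe so polarization drops; 0% = enzyme with DMSO and 100% = wells lacking pPAFAH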
# ASAP1 inh – blocks human ASAP1-stimulated Arf1 GTP hydrolysis; inhibition, % at 16.5 µM; GDP FP detection; Q9ULH1; 0.19% of 360,000 active; in the data active = inhibition above about 25%;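 note: 0% = vehicle with enzyme and substrate and 100% = no enzyme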
# ARFGAP1 inh – rat ARFGAP1 inhibition; Q62848; Arfgap1-stimulated ARF1 GTP hydrolysis, GDP FP detection; inhibition, % at 16.5 µM; 0.26% of 360,000 active;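 active = inhibition above a per-plate limit, mean inhibition of low control wells plus 3 SD, cut at about 25% in these data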;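 note: 0% = DMSO wells with enzyme and 100% = wells lacking Arfgap1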
# Target sequence (Q62848 1-136 limits assumed): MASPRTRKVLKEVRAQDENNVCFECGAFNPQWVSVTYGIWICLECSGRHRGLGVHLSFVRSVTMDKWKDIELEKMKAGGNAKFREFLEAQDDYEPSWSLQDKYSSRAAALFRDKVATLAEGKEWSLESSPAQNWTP
#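 Assay system: purified rat His6-Arfgap1 residues 1-136 (GAP domain); Reagent: human Δ17 ARF1 bound to GTP; Dosing: 16.5 µM single point, 1.26% DMSO; Times: GTP hydrolysis reaction 2 h at 25 °C; Signal: FP, GDP Alexa 633 tracer displaced from anti-GDP antibody, 620/688 nm; Measure: % inhibition from polarization.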
# PAFAH2 inh – inhibitors of human PAFAH2 | Q99487 | recombinant PAFAH2, FP-rhodamine activity probe, fluorescence polarization | inhibition, % at 3.39 µM | 0.99% of 340,000 active | AID 492956;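 active = inhibition above the mean over all tested compounds plus 3 SD, cut at about 30% in these data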;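 note: inhibitors block probe labeling of enzyme so polarization drops; 0% = enzyme with DMSO and 100% = wells lacking PAFAH2 protein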
# The depositor's hits bear a star; nt = not tested or not shown. Compounds with a hit are over-represented: about 2.7% of the library has one in this group of screens.
SMILES,PAFAH1B3 inh,PAFAH1B2 inh,pPAFAH FP inh,ASAP1 inh,ARFGAP1 inh,PAFAH2 inh
CCCC(=O)NC(c1ccco1)c1cc(Cl)c2cccnc2c1O (stereo not given),12,6,30*,5,0,-3
CCCOc1ccc(N)cc1N,15,8,26*,11,17,8
CCOC(=O)CN1CCC(c2cc(-c3ccc(Cl)cc3)n[nH]2)CC1,7,1,31*,-3,-1,-1
C#CCN1C(=O)S/C(=C\c2ccc(-c3ccc(C(=O)O)cc3C)o2)C1=O,3,5,31*,-9,-7,6
O=C(COC(=O)C1CCC1)Nc1cccc(S(=O)(=O)N2CCOCC2)c1,-3,3,-2,2,7,10
Cc1csc(SCC(=O)NC(C)c2ccccc2)n1 (stereo not given),-6,3,3,12,-8,2
COc1ccc(CNC(=O)COC(=O)c2ccc(Br)cc2)cc1,8,4,12,4,2,-17
C=CCOc1ccc(C2OC34CCCCC3C(C#N)(C#N)C2(C#N)C(=N)O4)cc1 (stereo not given),51*,42*,10,nt,nt,56*
COc1cc(C(C)=O)ccc1OCC(=O)NCC(c1ccc(F)cc1)N1CCOCC1 (stereo not given),2,1,28*,-23,-12,8
CCOc1ccc(Nc2nc(Cc3nnc(SCC(=O)O)o3)cs2)cc1,12,3,28*,1,4,12
O=C(O)CCc1ccc(-c2ccc(Br)cc2)n1-c1ccc(O)cc1,0,33*,nt,-3,6,1
CC1(O)C(=O)C=C2C=C(c3ccsc3)OC=C2C1=O (stereo not given),nt,nt,42*,nt,nt,nt
Cc1ccc(/C=C2\SC(N3CCN(C(c4ccccc4)c4ccccc4)CC3)=NC2=O)o1,-3,-3,27*,6,-4,4
CC1(O)C(=O)C2(C)C=CC1C1C(=O)N(c3ccccc3)C(=O)C12 (stereo not given),nt,nt,nt,-4,4,nt
C[C@@H]1ON(C)[C@H]2C[C@H]3c4cc(N5CCN(C)CC5)ccc4CCN3C[C@@H]12,nt,nt,nt,11,5,nt
CCOC(=O)c1sc(NC(=O)CN(CC(C)C)CC(C)C)c(C(=O)OCC)c1C,16,33*,4,-2,11,0
C=CCN=C1NC(c2ccccc2)C(C(=O)OC)=C(C)N1C (stereo not given),nt,nt,nt,-2,-12,nt
COc1cccc(/C=C/C(=O)OCC(=O)Nc2ccc(Cl)cn2)c1,-4,5,2,nt,nt,32*
COC(=O)c1c(C)[nH]c(C(=O)OC(C)C(=O)N(C)C2CCCCC2)c1C (stereo not given),6,3,26*,-4,-3,2
COc1ccc(C(=O)COC(=O)c2ccc(OC)c(OC)c2)cc1OC,2,-3,5,-1,0,3
O=C(NCCc1ccccc1Cl)[C@@H]1CCCN1C(=O)[C@@H](NC(=O)N1CCOCC1)c1ccccc1,nt,nt,nt,-1,-11,nt
CSCCC(NS(=O)(=O)c1ccc(Cl)cc1)C(=O)OCc1c(Cl)cccc1Cl (stereo not given),-4,27*,9,0,1,-3
Cc1ccc(NC(=S)Nc2ccc(-c3nnc4n3CCCCC4)cc2)cc1C,nt,nt,nt,-11,-2,nt
COc1ccc(C(=O)NCCc2ccc(Cl)cc2)cc1S(=O)(=O)N1CCCCC1C (stereo not given),1,12,1,0,0,2
Oc1ccc(-c2nccc(-c3ccc(F)cc3)n2)cc1,4,-2,-1,15,6,-4
SMILES,PAFAH1B3 inh,PAFAH1B2 inh,pPAFAH FP inh,ASAP1 inh,ARFGAP1 inh,PAFAH2 inh
Cc1ccc(S(=O)(=O)N2[C@@H](c3ccc(C(C)(C)C)cc3)C(C(=O)O)=CC[C@H]2c2ccc(Cl)c(Cl)c2)cc1,-8,76*,19,-14,-9,-6
CCOc1ccc(N(CC(=O)Nc2c(C)cc(C)cc2C)C2=NC3CS(=O)(=O)CC3S2)cc1 (stereo not given),nt,nt,nt,13,3,nt
CCOC(=O)c1nc(C)n(-c2ccc(Cl)cc2)n1,7,4,8,15,12,-10
CC1CCCCC1NC(=O)CN1C(=O)NC(Cc2ccccc2)(Cc2ccccc2)C1=O (stereo not given),8,9,5,-1,1,5
O=C(NCc1ccccc1)c1cc(C2COCCN2C(=O)C2CC2)on1 (stereo not given),nt,nt,nt,4,-7,nt
Clc1ccccc1Cn1c(/C=C/c2ccco2)nc2ccccc21,5,-6,31*,-6,-3,-3
O=C(N/N=C/c1ccc([N+](=O)[O-])o1)c1cn(-c2ccccc2)nc1-c1ccccc1,7,-1,27*,5,-2,-4
COc1ccc(CNC(=O)N(C)C[C@@H]2OCc3ccccc3-c3c(n(C)c4ccccc34)C(=O)N([C@@H](C)CO)C[C@@H]2C)cc1,nt,nt,nt,14,-6,nt
Cc1noc(/C=C/c2ccco2)c1S(=O)(=O)N1CCC(C(=O)N2CCc3ccccc3C2)CC1,2,1,30*,nt,nt,-12
O=C(COC(=O)c1ccc(Cl)c([N+](=O)[O-])c1)Nc1ccccc1OC(F)F,-1,0,32*,-3,2,26
CC(C)C(C(=O)NCc1ccccc1)N1CCN(CCN2CCOCC2)CC1 (stereo not given),nt,nt,nt,-9,6,nt
Cc1cc(NC(=O)COC(=O)CSCc2ccc(Cl)c(Cl)c2)no1,5,-1,31*,2,5,7
CN(C)C(=O)C[C@H]1C[C@@H]2c3cc(NC(=O)NC4CCCC4)ccc3O[C@@H]2[C@@H](CO)O1,nt,nt,nt,9,-9,nt
CC(=O)NC(Cc1c[nH]c2ccccc12)C(=O)OCC(=O)N1CCN(S(=O)(=O)c2ccc(Cl)cc2)CC1 (stereo not given),0,88*,nt,10,13,1
O=C(NCc1ccco1)c1ccccc1NS(=O)(=O)c1ccc(Br)s1,8,14,28*,8,5,15
CC1CC(C)CN(C(=O)/C=C/c2ccc(S(=O)(=O)N3CCOCC3)cc2)C1 (stereo not given),1,3,-4,-3,6,-4
Cc1c(Cl)cnc(NC(=O)COC(=O)c2cccc(S(=O)(=O)N3c4ccccc4CC3C)c2)c1Cl (stereo not given),10,9,22,-12,9,17
COCc1c(C(=O)OCC(=O)NCCc2ccc(S(N)(=O)=O)cc2)oc2ccccc12,-3,2,4,-7,4,7
CC(NC(=O)COC(=O)c1ccc(N(C)C)cc1)c1ccccc1 (stereo not given),3,7,33*,-4,-1,79*
COC(=O)[C@]12C[C@H](CC(=O)NCC34CC5CC(CC(C5)C3)C4)C(=O)N(Cc3ccccc3)C1=C[C@H](C1CCCC1)O[C@@H]2C,nt,nt,nt,12,2,nt
CSCCC(NS(=O)(=O)c1ccc(Cl)cc1)C(=O)OCC(=O)NC1CC1 (stereo not given),1,9,1,6,12,13
Cc1cc(C)c(S(=O)(=O)N(C)CC(=O)NCc2ccncc2)c(C)c1,7,2,2,8,9,6
CC(=O)NS(=O)(=O)c1ccc(NS(=O)(=O)c2ccc3ccccc3c2)cc1,15,29*,-1,-9,2,-5
